Our source for the activity change, negative = inhibition and AC50 values is PubChem BioAssay AID493213 (Broad Institute, 2011).

Where “and” joins values, the source holds several entries; their conditions need not be identical. Identical values can stand only once. Calls of active or inactive are those of the source.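 How the source made its calls: active means dose response lowering luminescence by over half the proteasome blocker control effect, potency within ten times top dose; inactive means change in the opposite direction, plus the rest.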

Test system in one assay: not listed separately
The assay can be described thus: cellular proteasome inhibitors – cell-based, luminescence, U2OS, dry powder, set 3, counter-screen for HIF activator project, dose response (AID 493213). The conditions noted are these: U2OS proteasome chymotrypsin-like activity, Proteasome-Glo luminescence; at 38 µM (top of the series). Put shortly: (§1)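 Assay system: U2OS cells. Input: 2,500 cells per well. Schedule: 24 h plating, 4 h compound exposure, 2 h room-temperature reagent. Compound dosing: 8-point 3-fold dilution series, 16.5 mM top stock. Replicates: duplicates. Technique: luminescence with 0.5X chymotrypsin-like Proteasome-Glo reagent.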
For orientation: The purpose of a counterscreen is to sort out artefacts and off-target activity.
For the molecule `Cn1c(-c2ccccc2)cnc1Nc1nc(-c2ccccn2)nnc1-c1ccccc1`, the activity change, negative = inhibition is 6.25% (inactive).
On the same count and under the same terms, for `c1ccc(-c2nnc(-c3ccccn3)nc2N2CCC(N3CCOCC3)CC2)cc1` the value was 16.5% (inactive).
In the case of `c1ccc(-c2nnc(-c3ccccn3)nc2N2CCC(C3CCCCC3)C2)cc1` (configuration not stated), the activity change, negative = inhibition is 51.6% (inactive).
On to `O=C(NCCCn1ccnc1)c1cc(-c2ccccc2)on1`, for which the activity change, negative = inhibition is 9.43% (inactive).
For the molecule `c1ccc(-c2nnc(-c3ccccn3)nc2NCCc2ccccn2)cc1`, the activity change, negative = inhibition is 16.8% (inactive).
Regarding `c1ccc(CNc2nc(-c3ccccn3)nnc2-c2ccccc2)cc1`, the activity change, negative = inhibition was 25.8% (inactive).
Same read-out and setting: for `Oc1ccc(CN2CCc3ccccc3C2)c2cccnc12` the value was 65.3% (inactive) and 46.7% (inactive).
Consider `c1ccc(-c2nnc(-c3ccccn3)nc2Nc2cnc3ccccc3n2)cc1`, for which the activity change, negative = inhibition is -2.5% (inactive).
On to `c1ccc(-c2nnc(-c3ccccn3)nc2NCC2CC2)cc1`, for which the activity change, negative = inhibition is -6.55% (inactive).
In the case of `c1ccc(-c2nnc(-c3ccccn3)nc2NCCCN2CCOCC2)cc1`, the activity change, negative = inhibition is 6.94% (inactive).
With `c1ccc(CCNc2nc(-c3ccccn3)nnc2-c2ccccc2)cc1`, the activity change, negative = inhibition was 43.3% (inactive).
Take `c1ccc(-c2nnc(-c3ccccn3)nc2Nc2nc3ccccc3s2)cc1`: the activity change, negative = inhibition was 28.5% (inactive).
Still for that read-out and setting: for `CC(Nc1nc(-c2ccccn2)nnc1-c1ccccc1)c1ccccc1` (configuration not stated) the value was 22.8% (inactive); for `Cc1ccccc1CNc1nc(-c2ccccn2)nnc1-c1ccccc1`, 29.7% (inactive).
For `COc1ccc(CNc2nc(-c3ccccn3)nnc2-c2ccccc2)cc1`, the activity change, negative = inhibition is 53.2% (inactive).
With `Cc1ccc(NC(=O)c2cc(-c3ccccc3)on2)cn1`, the activity change, negative = inhibition is 14.5% (inactive).
Consider `c1ccc(-c2nnc(-c3ccccn3)nc2N2CCC(c3ccccc3)C2)cc1` (configuration not stated), for which the activity change, negative = inhibition was -6.19% (inactive).
Take `O=C(NCCCN1CCOCC1)c1cc(-c2ccccc2)on1`: the activity change, negative = inhibition is -24.4% (inactive).
On the same count and under the same terms, under `O=C(Nc1nnc(-c2ccccc2)s1)c1cc(-c2ccccc2)on1` stands -5.17% (inactive).
Regarding `O=C(NCC1CCCCC1)c1cc(-c2ccccc2)on1`, the activity change, negative = inhibition is -23.5% (inactive).
Still for that read-out and setting: for `O=C(NCCN1CCCCC1)c1cc(-c2ccccc2)on1` the value was -24.8% (inactive); for `CC1CN(Cc2ccc(O)c3ncccc23)CC(C)O1` (configuration not stated), 12% (inactive).
Still for that read-out and setting: under `C=CCNc1nc(-c2ccccn2)nnc1-c1ccccc1` stands 4.88% (inactive); under `O=C(Nc1cnc2ccccc2c1)c1cc(-c2ccccc2)on1`, -16.4% (inactive).
Turning to `CC(C)(C)CCNc1nc(-c2ccccn2)nnc1-c1ccccc1`, the activity change, negative = inhibition is 145% (inactive) and 67.4% (inactive).
On the same count and under the same terms, under `COc1cccc(CNc2nc(-c3ccccn3)nnc2-c2ccccc2)c1` stands 36.9% (inactive); under `N#CC1(c2ccccc2)CCN(Cc2ccc(O)c3ncccc23)CC1`, 48.4% (inactive).
On the same count and under the same terms, for `Cc1ccc(CNc2nc(-c3ccccn3)nnc2-c2ccccc2)cc1` the value was 14.3% (inactive); for `c1ccc(-c2nnc(-c3ccccn3)nc2NCC2CCCCC2)cc1`, 49.9% (inactive).
Same read-out and setting: under `c1ccc(-c2cccc(CNc3nc(-c4ccccn4)nnc3-c3ccccc3)c2)cc1` stands 26.9% (inactive).
Turning to `c1ccc(-c2csc(Nc3nc(-c4ccccn4)nnc3-c3ccccc3)n2)cc1`, the activity change, negative = inhibition is -8.99% (inactive).
The same measure, in the same setting: for `Oc1ccc(CN2CCC(Cc3ccccc3)CC2)c2cccnc12` the value was 30.7% (inactive).
Take `O=C(c1cc(-c2ccccc2)on1)N1CCC(N2CCOCC2)CC1`: the activity change, negative = inhibition is -8.89% (inactive).
Same read-out and setting: for `Cc1ccc(CNc2nc(-c3ccccn3)nnc2-c2ccccc2)cc1C` the value was 76.7% (inactive); for `O=C(c1cc(-c2ccccc2)on1)N1CCC(CO)CC1`, -22.3% (inactive); for `CC(C)(C)OC(=O)N1CCN(Cc2ccc(O)c3ncccc23)CC1`, 3.79% (inactive).
Still for that read-out and setting: under `Oc1ccc(CNC2CCc3ccccc32)c2cccnc12` (configuration not stated) stands 81.7% (inactive).
The same measure, in the same setting: under `Cn1c(-c2ccccc2)cnc1NC(=O)c1cc(-c2ccccc2)on1` stands -10.3% (inactive).
Consider `COc1ccccc1N1CCN(Cc2ccc(O)c3ncccc23)CC1`, for which the activity change, negative = inhibition was 27.2% (inactive).
On the same count and under the same terms, under `CN1CCN(c2nc(-c3ccccn3)nnc2-c2ccccc2)CC1` stands 20.7% (inactive); under `Cn1c(NC(=O)c2cc(-c3ccccc3)on2)nc2ccccc21`, -1.13% (inactive).
With `Cc1cccc(Nc2nc(-c3ccccn3)nnc2-c2ccccc2)n1`, the activity change, negative = inhibition is -11.6% (inactive).
Same read-out and setting: under `c1ccc(-c2nnc(-c3ccccn3)nc2NCc2ccccn2)cc1` stands 1.56% (inactive); under `c1ccc(-c2nnc(-c3ccccn3)nc2NCC2CCOCC2)cc1`, 6.73% (inactive); under `Cc1ccccc1CNC(=O)c1cc(-c2ccccc2)on1`, -46.6% (inactive).
Still for that read-out and setting: for `C[C@H](Nc1nc(-c2ccccn2)nnc1-c1ccccc1)C1CCCCC1` the value was 72.6% (inactive); for `CC(C)(C)c1ccc(CNc2nc(-c3ccccn3)nnc2-c2ccccc2)cc1`, 37.7% (inactive); for `O=C(Nc1ncc(-c2ccccc2)o1)c1cc(-c2ccccc2)on1`, -53.8% (inactive).
Same read-out and setting: under `CN(C)c1nc(-c2ccccn2)nnc1-c1ccccc1` stands 10.9% (inactive); under `C[C@@H](Nc1nc(-c2ccccn2)nnc1-c1ccccc1)c1ccccc1`, 79.4% (inactive).
As to `OCC1CCN(c2nc(-c3ccccn3)nnc2-c2ccccc2)CC1`, the activity change, negative = inhibition was 6.32% (inactive).
On the same count and under the same terms, under `CN1CCN(C(=O)c2cc(-c3ccccc3)on2)CC1` stands -34.5% (inactive); under `O=C(NCc1ccccc1)c1cc(-c2ccccc2)on1`, -23.1% (inactive).
Same read-out and setting: under `Cc1ccc(Nc2nc(-c3ccccn3)nnc2-c2ccccc2)cn1` stands -25% (inactive).
The same measure, in the same setting: for `Clc1cccc(CNc2nc(-c3ccccn3)nnc2-c2ccccc2)c1` the value was 46.4% (inactive); for `OCC1CCN(Cc2ccc(O)c3ncccc23)CC1`, 51.9% (inactive).
Regarding `c1ccc(-c2nnc(-c3ccccn3)nc2NCc2cccnc2)cc1`, the activity change, negative = inhibition was 14.6% (inactive).
Consider `c1ccc(-c2ccc(CNc3nc(-c4ccccn4)nnc3-c3ccccc3)cc2)cc1`, for which the activity change, negative = inhibition was 22% (inactive).
Regarding `OCCCNc1nc(-c2ccccn2)nnc1-c1ccccc1`, the activity change, negative = inhibition is -5.89% (inactive).
As to `C[C@@H](Nc1nc(-c2ccccn2)nnc1-c1ccccc1)C1CCCCC1`, the activity change, negative = inhibition is 133% (inactive).
Still for that read-out and setting: for `c1ccc(-c2nnc(-c3ccccn3)nc2N2CCN(c3ccncc3)CC2)cc1` the value was 10.3% (inactive); for `c1ccc(-c2nnc(Nc3nc(-c4ccccn4)nnc3-c3ccccc3)s2)cc1`, -5.61% (inactive).
Same read-out and setting: under `O=C(NCCN1CCOCC1)c1cc(-c2ccccc2)on1` stands -26.6% (inactive); under `Cc1cccc(CNc2nc(-c3ccccn3)nnc2-c2ccccc2)c1`, 45.1% (inactive); under `Oc1ccc(CN2CCC3CCCCC3C2)c2cccnc12` (configuration not stated), 26.7% (inactive).
For the molecule `Oc1ccc(CNC2Cc3ccccc3C2)c2cccnc12`, the activity change, negative = inhibition is 26.4% (inactive).

The next assay deals with U2OS proteasome chymotrypsin-like activity, Proteasome-Glo luminescence. The description is as above.
Settings: not given
Put shortly: as §1
What is called AC50 is the concentration giving half of the maximal activity seen. With `Cc1cccc(CNC(=O)c2cc(-c3ccccc3)on2)c1`, the AC50 was 39.4 µM.
Consider `CC(C)(C)CCNC(=O)c1cc(-c2ccccc2)on1`, for which the AC50 is 36.5 µM.
Still for that read-out and setting: for `O=C(NCCCO)c1cc(-c2ccccc2)on1` the value was 3.88 µM; for `O=C(Nc1ccc2ccccc2n1)c1cc(-c2ccccc2)on1`, 29.1 µM.
The same measure, in the same setting: for `c1ccc(-c2cnc(Nc3nc(-c4ccccn4)nnc3-c3ccccc3)s2)cc1` the value was 2.42 µM; for `O=C(NCC1CC1)c1cc(-c2ccccc2)on1`, 33.7 µM.
The same measure, in the same setting: for `O=C(Nc1ncc2ccccc2n1)c1cc(-c2ccccc2)on1` the value was 28.1 µM.
As for `Cc1cccc(NC(=O)c2cc(-c3ccccc3)on2)n1`, the AC50 is 17.3 µM.
The same measure, in the same setting: under `CCCCNC(=O)c1cc(-c2ccccc2)on1` stands 21.5 µM; under `CN(C)CCNC(=O)c1cc(-c2ccccc2)on1`, 33.4 µM; under `O=C(c1cc(-c2ccccc2)on1)N1CCN(c2ccncc2)CC1`, 2.52 µM.
